# This is one part of a sample in which hits are shown more often than they occur.
# L major viab = Leishmania major promastigote growth inhibition, primary screen | Leishmania major promastigotes, resazurin fluorescence viability | inhibition, % at 10 µM | 9% of 200,000 active; in the data active = inhibition above about 50%;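 also: promastigotes grown with compound for 44 hours at 28 °C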
# S1P4 agonist = S1P4 receptor agonists, primary screen, cell-based | Sphingosine 1-phosphate receptor 4 (Homo sapiens), O95977 | S1P4-expressing cell line, agonist reporter assay | activation, % at 4.98 µM | 0.35% of 220,000 active | AID 1509, 2009; in the data active = activation above about 11%;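 also: 0% = DMSO vehicle and 100% = reference agonist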
# S1P4 antag = S1P4 receptor antagonists, primary screen, cell-based; 0.26% of 220,000 active; inhibition, % at 4.98 µM; S1P4-expressing cells, antagonist mode, reporter read-out; Sphingosine 1-phosphate receptor 4 (Homo sapiens), O95977; in the data active = inhibition above about 29%;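 also: 0% = wells stimulated with agonist and 100% = vehicle wells without agonist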
# MDM2 E3 inh = MDM2-luciferase reporter signal enhancers, primary screen, MDM2 E3 ligase inhibitor project, cell-based, luminescence, 1536-well | E3 ubiquitin-protein ligase Mdm2 (Homo sapiens), Q00987 | cell-based MDM2 ubiquitination luciferase reporter, 2 h; 0 = plate control, 100 = twice control, blank-subtracted | signal enhancement, % at 5 µM | 0.11% of 210,000 active | AID 1230, 2008;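 active = signal enhancement of 30% or more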;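 also: luminescence tracks abundance of the self-degrading MDM2-luciferase fusion protein; higher signal means inhibition of MDM2 E3 ligase activity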
# Target sequence (Q00987 whole entry, looked up, the tested form may be a part): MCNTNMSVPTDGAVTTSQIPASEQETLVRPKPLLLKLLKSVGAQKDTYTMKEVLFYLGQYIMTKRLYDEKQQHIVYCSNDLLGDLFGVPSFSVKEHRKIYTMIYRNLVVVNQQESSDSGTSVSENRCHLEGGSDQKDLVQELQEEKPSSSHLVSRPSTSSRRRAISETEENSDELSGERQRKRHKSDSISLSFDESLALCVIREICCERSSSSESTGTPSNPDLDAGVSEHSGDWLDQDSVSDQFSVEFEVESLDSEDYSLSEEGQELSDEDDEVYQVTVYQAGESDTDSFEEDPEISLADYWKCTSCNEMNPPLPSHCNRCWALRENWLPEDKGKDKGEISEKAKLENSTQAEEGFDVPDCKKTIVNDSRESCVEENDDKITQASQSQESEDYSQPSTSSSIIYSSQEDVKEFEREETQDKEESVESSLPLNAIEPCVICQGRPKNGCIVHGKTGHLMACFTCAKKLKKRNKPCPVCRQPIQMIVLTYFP
#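 Assay system: stable mammalian line carrying autodegrading MDM2–luciferase fusion reporter; Input: 2000 cells in each well; Compound dosing: single-point 5 µM; Schedule: 2 h compound exposure at 37 °C; Signal: SteadyLite luciferase luminescence after 15 min room-temperature reagent incubation; Evaluation: % luminescence enhancement versus blank-corrected plate control mean; Benchmarks: plate controls and plate blanks.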
# S1P3 antagonist = S1P3 receptor antagonists, primary screen, cell-based | inhibition, % at 4.98 µM | CHO S1P3 NFAT-BLA reporter, FRET fluorescence, antagonist mode | 0.27% of 170,000 active | Sphingosine 1-phosphate receptor 3 (Homo sapiens), Q99500;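 active = inhibition above the plate cutoff, the mean inhibition of test wells on that plate plus 3 SD, cut at about 28% in these data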;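 also: cells challenged with S1P at its EC80 of 0.8 µM; blue over green emission ratio from cleaved BLA substrate after 4 h stimulation; 0% = S1P-stimulated wells and 100% = unstimulated DMSO-only wells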
# The depositor's hits bear a star; . = no result given.
SMILES,L major viab,S1P4 agonist,S1P4 antag,MDM2 E3 inh,S1P3 antagonist
C/C=C\C(=O)Nc1cccc(C2=NOC3(C2)C[C@H](C(N)=O)N(C(=O)[C@H]2CCC(=O)N2)C3)c1 (stereo partly specified),.,.,.,18,.
CCOC(=O)c1cnc2ccc(OC)cc2c1NCc1ccccc1,69*,1,4,3,6
CCN(CC)S(=O)(=O)c1cccc(NC(=O)c2cncc(Br)c2)c1,99*,-2,-34,-89,2
COc1ccc(NC(=O)CSc2ccc3ccccc3c2)cc1S(=O)(=O)N1CCCCC1,19,0,20,-10,-9
COC(=O)N1[C@H](C)C=C[C@]1(Cc1ccccc1)C(=O)O,-4,1,-10,.,-6
O=C(CSc1ccc(Cl)cc1)Nc1ccc(NC(=O)c2ccco2)cc1,4,0,6,2,.
CCn1cc(C(=O)Nc2nncs2)c(=O)c2cc(F)c(N3CCN(C(=O)c4ccco4)CC3)cc21,.,.,.,.,-59
CC1CCCN(Cc2c(O)ccc3c(=O)c(-c4nc5ccccc5s4)c(N)oc23)C1 (stereo unspecified),101*,-1,-10,-13,.
COc1cccc(C(=O)CSc2nnnn2C2CCCCC2)c1,-6,2,-14,0,.
Oc1ccc(-c2nc3ccccn3c2NCc2ccco2)cc1,7,1,-4,-28,.
O=C(COc1ccccc1)NCCSc1ccccc1,-1,0,0,-8,.
Oc1ccc(Cl)cc1C1=Nc2ccccc2N=C(c2ccco2)C1,-1,2,5,-5,.
Cc1ccc2c(c1)N(C(=O)CCC(=O)O)CCO2,-3,5,-4,-7,-5
COc1cc(C2N(c3ccccc3)CCN2c2ccccc2)cc(OC)c1OC,2,-1,-9,-5,-12
c1ccc2c(c1)OCC(c1csc3ncnc(N4CCCCC4)c13)O2 (stereo unspecified),6,0,-10,0,.
Cc1ccc(-n2c(SCC3CNC(=O)O3)nnc2-c2ccccc2)cc1C (stereo unspecified),1,1,-21,4,-11
O/N=C/c1ccn(-c2ccc(Br)cc2)c1,92*,0,6,-2,1
CCOc1ccc(C2c3c(oc4ccccc4c3=O)C(=O)N2c2ccc(C)cn2)cc1OC (stereo unspecified),80*,0,-12,-2,-5
C/C(=N\Nc1nc(C)cc(C)n1)c1ccc(N2CCOCC2)cc1,-8,0,-2,2,9
CC(C)(C)NCCCCOc1ccccc1F,100*,0,15,-8,-36
c1ccc(Cc2noc(CN3CCCN(C4Cc5ccccc5C4)CC3)n2)cc1,92*,-1,-23,-16,-8
N=C1/C(=C/c2cccn2CCOc2ccccc2)C(=O)N=C2SC=C(c3ccccc3)N12,59*,2,-20,-8,-7
CC1CCCC(NC(=O)NC(=O)CCl)C1C (stereo unspecified),99*,0,0,3,-15
CSCC(C)N1CCC(CO)(CCc2ccccc2)CC1 (stereo unspecified),82*,0,1,-9,11
CC(=O)/C(N=Nc1ccc2c(c1)OCO2)=C(\C)O,57*,-1,-1,-4,-8
SMILES,L major viab,S1P4 agonist,S1P4 antag,MDM2 E3 inh,S1P3 antagonist
COc1ccc(CCN2C(=O)CC(NNC(=O)c3cccc(O)c3)C2=O)cc1 (stereo unspecified),44,-1,1,-16,-4
COc1ccc(-c2nn(-c3ccccc3)cc2C(=O)N/N=C/c2ccc([N+](=O)[O-])o2)cc1,65*,2,-16,-10,-6
COc1ccc2nc(SCC(=O)Nc3ccc4sc(C)nc4c3)c(C#N)cc2c1,-4,-1,-27,2,.
Cc1cc(C)c(S(=O)(=O)c2ccccc2C)c(OCC(C)(C)C)n1,96*,2,-3,-11,.
Cc1ccc(C(C)C)c(OCC(O)CN2CC(C)OC(C)C2)c1 (stereo unspecified),95*,3,-27,6,-14
O=C1CC(/C=C/c2ccccc2)(C(=O)NC2CCCC2)N1c1ccc(S(=O)(=O)N2CCCC2)cc1 (stereo unspecified),39,2,-9,.,-4
CN1CCC(=NNC(=O)CSc2ccc(Cl)cc2)CC1,-1,-1,-1,-3,2
CCOC(=O)N1CCc2c(sc(NC(=O)c3ccc(S(=O)(=O)N4CCCC4)cc3)c2C#N)C1,57*,1,11,-24,-12
CC1CCCC(NC(=O)CSC2CCCCC2)C1C (stereo unspecified),5,1,-10,8,-10
Cc1ccc(NC(=O)c2cccc3c2-c2ccccc2C3=O)cc1C,2,0,-16,1,.
CC(=O)Oc1ccc(OC(C)=O)c(SCCCCCN2CCOCC2)c1,-4,0,1,-1,.
COc1cc(/C=N/NC(=O)C(N)=O)ccc1OCC(=O)N1C(C)CCCC1C (stereo unspecified),-4,1,-10,-9,-9
S=C(NN=C(C1CC1)C1CC1)Nc1ccccc1,67*,1,7,.,.
Cc1c(Cl)cccc1NC(=O)CNc1cccc(S(=O)(=O)N(C)C)c1,72*,1,-11,-2,-9
CNc1nc(C)c(C(=O)OCc2ccccc2)s1,-1,2,8,-3,5
CCCOC(=O)C1=C(C)NC2=C(C(=O)CC(C)(C)C2)C1c1cccnc1 (stereo unspecified),90*,1,-2,7,-7
CC1Cc2ccccc2N1C(=O)CSc1nnc2n1C(C)(C)Cc1ccccc1-2 (stereo unspecified),52*,-1,-8,-29,4
Oc1cccc(NC(=S)Nc2ccc(SC(F)F)cc2)c1,61*,0,-6,-11,-6
COCCn1c(-c2ccccc2)nc2oc3cc(OC)ccc3c(=O)c2c1=O,22,0,-9,6,.
CCOc1ccc(S(=O)(=O)NC(C)C)cc1C(N)=O,-2,2,-21,-23,-22
Cc1ccc(C(=O)NCCc2nnc3ccc(SCC(=O)Nc4ccccc4C)nn23)cc1,-4,-1,-2,-34,-12
O=C(Cn1c(C(=O)NCCCN2CCOCC2)cc2sccc21)c1ccccc1,81*,1,-8,0,.
CC(C)(C)c1cc(N)n2nc(C(C)(C)C)cc2n1,66*,0,1,-2,3
N#C/C(=N\Nc1ccccc1)C(=N)N1CCCCC1,90*,4,7,-25,.
Cc1nc(C(=O)NC(C)C)nn1-c1cc(Cl)cc(Cl)c1,4,2,-8,-6,-4
O=C(O)c1ccc(/C=C/c2nc3sc4c(c3c(=O)[nH]2)CCC4)cc1,-11,1,-6,5,-15
O=C(Nc1cccc(Cl)c1)c1ccc2c(c1)SC1=NS(=O)(=O)CCN12,9,0,-7,-28,-9
